Source: ChEMBL document CHEMBL4376888, “Discovery of Potent, Selective, and Direct Acid Sphingomyelinase Inhibitors with Antidepressant Activity” (J Med Chem, 2020)
Calls of active or inactive are those of the source. The rule behind the calls is not given here.

Tests used:
[1] = biological target: T1, Sphingomyelin phosphodiesterase (Homo sapiens, UniProt P17405); assay: Inhibition of human Huh7 cell derived acid sphingomyelinase using NBD-sphingomyelin as substrate after 30 mins by fluorescence based assay
T1 sequence (P17405 whole entry): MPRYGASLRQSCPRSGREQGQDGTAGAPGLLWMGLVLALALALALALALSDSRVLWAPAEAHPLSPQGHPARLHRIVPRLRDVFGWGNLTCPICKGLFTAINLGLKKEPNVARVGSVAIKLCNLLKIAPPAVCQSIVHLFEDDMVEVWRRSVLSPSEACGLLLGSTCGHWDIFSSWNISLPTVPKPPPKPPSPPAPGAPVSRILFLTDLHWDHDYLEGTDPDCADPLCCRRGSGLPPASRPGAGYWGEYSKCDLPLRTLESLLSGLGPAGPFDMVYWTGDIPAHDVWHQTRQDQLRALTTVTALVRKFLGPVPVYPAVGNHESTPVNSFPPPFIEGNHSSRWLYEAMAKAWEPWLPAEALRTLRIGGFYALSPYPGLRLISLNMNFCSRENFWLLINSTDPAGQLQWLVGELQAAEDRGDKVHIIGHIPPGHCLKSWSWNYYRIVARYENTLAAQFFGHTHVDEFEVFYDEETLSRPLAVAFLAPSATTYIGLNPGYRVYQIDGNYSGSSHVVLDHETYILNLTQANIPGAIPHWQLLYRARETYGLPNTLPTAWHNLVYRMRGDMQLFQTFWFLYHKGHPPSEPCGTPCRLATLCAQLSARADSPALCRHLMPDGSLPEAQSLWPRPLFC
In short: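 Cultured cells were lysed in 25 mM Tris-HCl pH 7.4, 5 mM EDTA, sonicated and cleared at 300 g. 400 μg protein incubated with NBD-sphingomyelin in 100 mM sodium acetate pH 4.7, 1% Triton X-100, 40 mM CaCl2, 100 μM ZnCl2. Inhibitors added in DMSO, 37 °C, 30 min. Stopped with chloroform/methanol 2:1; NBD-ceramide fluorescence after TLC.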

[2] = biological target: T1, Sphingomyelin phosphodiesterase; assay: Inhibition of recombinant human acid sphingomyelinase (His62 to Pro628 residues) using NBD-sphingomyelin as substrate after 30 mins by fluorescence based assay
In short: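 Buffer 100 mM sodium acetate pH 4.7, 1% Triton X-100, 40 mM CaCl2, 100 μM ZnCl2. Inhibitors in DMSO at various concentrations, 37 °C, 30 min. NBD-ceramide fluorescence after chloroform/methanol extraction and TLC.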

[3] = biological target: T1, Sphingomyelin phosphodiesterase; assay: Inhibition of acid sphingomyelinase (unknown origin)
[4] = biological target: T2, Sphingomyelin phosphodiesterase 2 (Homo sapiens) (UniProt O60906); assay: Inhibition of neutral sphingomyelinase (unknown origin) at 100 uM using NBD-sphingomyelin as substrate after 30 mins by fluorescence based assay
T2 sequence (whole entry): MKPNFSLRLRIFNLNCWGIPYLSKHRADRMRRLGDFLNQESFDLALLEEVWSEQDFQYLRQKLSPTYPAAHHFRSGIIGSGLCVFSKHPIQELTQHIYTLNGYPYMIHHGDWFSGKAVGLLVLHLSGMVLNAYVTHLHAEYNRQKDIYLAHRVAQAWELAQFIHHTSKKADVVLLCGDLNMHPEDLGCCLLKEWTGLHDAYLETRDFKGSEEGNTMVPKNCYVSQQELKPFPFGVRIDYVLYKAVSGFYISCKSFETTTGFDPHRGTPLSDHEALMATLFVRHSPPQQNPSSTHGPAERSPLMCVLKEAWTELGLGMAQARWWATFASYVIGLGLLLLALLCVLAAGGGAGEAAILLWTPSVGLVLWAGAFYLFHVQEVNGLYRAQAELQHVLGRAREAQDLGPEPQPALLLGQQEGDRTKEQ
In short: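 Neutral sphingomyelinase assay run as the ASM cell-extract assay (NBD-sphingomyelin, 37 °C, 30 min, chloroform/methanol extraction, TLC, NBD-ceramide fluorescence). Buffer was 200 mM Tris-HCl pH 7.4 with 10 mM MgCl2 and 10 mM dithiothreitol. Tested at 100 μM.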

[5] = Solubility of the compound in physiological saline; assay type: physicochemical; conditions: buffer
NIH3T3 = assay: Cytotoxicity against mouse NIH/3T3 cells assessed as reduction in cell viability after 24 hrs by MTT assay; assay type: cell-based; conditions: mouse, nih3t3, 24 h
In short: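 NIH3T3 cells in DMEM with 10 % FBS at 37 °C, 5 % CO₂, grown overnight, then inhibitor added for 24 h; viability read by MTT.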

Rattus norvegicus [6] = assay: Antidepressant activity in Sprague-Dawley rat model of reserpine-induced depression assessed as reduction in total time spent in center at 12 mg/kg, ip administered twice daily for 2 weeks measured for 5 mins by open field test; assay type: functional, organism-based
In short: (§1)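 Female SD rats (6-8 weeks, 200 g) given reserpine 4 mg/Kg ip daily to induce depression; test agent in 5 % DMSO, 2 % Tween 80, 5 % glucose, ip twice a day for two weeks. Each rat placed in the central square of a 100 cm × 100 cm box (25 squares, walls ~42 cm); centre time, grid crossings, rearing and grooming recorded over 5 min, 7:30–12:00; n = 8.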

Rattus norvegicus [7] = assay: Antidepressant activity in Sprague-Dawley rat model of reserpine-induced depression assessed as increase in time passing the grid at 12 mg/kg, ip administered twice daily for 2 weeks measured for 5 mins by open field test; assay type: functional, organism-based; in short: as §1
Rattus norvegicus [8] = assay: Antidepressant activity in Sprague-Dawley rat model of reserpine-induced depression assessed as increase in frequency of upright at 12 mg/kg, ip administered twice daily for 2 weeks measured for 5 mins by open field test; assay type: functional, organism-based; in short: as §1
Rattus norvegicus [9] = assay: Antidepressant activity in Sprague-Dawley rat model of reserpine-induced depression assessed as increase in grooming frequency at 12 mg/kg, ip administered twice daily for 2 weeks measured for 5 mins by open field test; assay type: functional, organism-based; in short: as §1
Rattus norvegicus [10] = assay: Reversal of reserpine-induced inhibition of neurogenesis in Sprague-Dawley rat hippocampus at 12 mg/kg, ip administered twice daily for 2 weeks by EDU-incorporation assay; assay type: functional, organism-based
In short: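 Reserpine-depressed female SD rats (4 mg/Kg ip daily; drug ip twice daily for two weeks) injected with EdU 8 mg/kg twice in 1 day, killed 96 h later. Frozen brain sections washed with glycine and PBS, Click-iT stained 30 min, Hoechst 33342 30 min; hippocampal proliferation scored by fluorescence microscopy; n = 5.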

| IC50 [1] [µM] | IC50 [2] [µM] | inhibition [4] | SMILES | other results |
| --- | --- | --- | --- | --- |
| 7.83 | 4.93 |  | O=C(NO)c1cccc(OCc2ccc(-c3noc(Cc4ccccc4)n3)cc2)c1 |  |
| > 100 |  |  | COc1ccc(C(=O)NO)cc1OCc1ccc(-c2noc(-c3ccc(Br)cc3)n2)cc1 |  |
|  |  | inactive | CCCCCCc1ccc(COc2cccc(C(=O)NO)c2)cc1 | solubility [5]: Insoluble |
| 34.7 |  |  | CCc1nc(-c2ccc(COc3cccc(C(=O)NO)c3)cc2)no1 |  |
| 8.96 | 0.36 |  | O=C(NO)c1cccc(OCc2ccc(-c3ccc(Cl)cc3)cc2)c1 | solubility [5]: Insoluble |
| > 100 |  |  | O=C(NO)c1cccc(OCc2ccc(-c3noc(-c4ccccc4)n3)cc2)c1 |  |
| 4.97 | 3.83 | inactive | COc1ccc(C(=O)NO)cc1OCc1ccc(-c2cccnc2)cc1 |  |
| > 100 |  |  | O=C(NO)c1cccc(OCc2ccc(-c3noc(-c4cccc(F)c4)n3)cc2)c1 |  |
| 0.88 | 4.09 | inactive | O=C(NO)c1cc(OCc2ccc(-c3ccccc3)cc2)no1 |  |
| > 100 |  |  | O=C(NO)c1cccc(OCc2ccc(-c3noc(-c4ccc(Br)cc4)n3)cc2)c1 |  |
| 52.3 |  |  | O=C(NO)c1cccc(OCc2ccc(-c3cccnc3)cc2)c1 |  |
| 1.73 | 4.25 | inactive | O=C(NO)c1cccc(OCc2ccc(-c3noc(CCc4ccccc4)n3)cc2)c1 |  |
| 19.6 |  | inactive | O=C(NO)c1cccc(OCc2ccc(-c3ccccc3)cc2)c1 | solubility [5]: Insoluble |

The next lines start with the compound.

| SMILES | IC50 [1] [µM] | IC50 [2] [µM] | inhibition [4] | other results |
| --- | --- | --- | --- | --- |
| CCCCCCCC(N)(P(=O)(O)O)P(=O)(O)O |  |  |  | IC50 [3]: 0.02 µM |
| COc1ccc(C(=O)NO)cc1OCc1ccc(-c2ccc(Cl)cc2)cc1 | 0.34 | 8.07 | inactive | solubility [5]: Insoluble |
| CCOc1ccc2oc(-c3cc(Br)cc4c3OCOC4)c(N)c(=O)c2c1 |  |  |  | IC50 [3]: 3.1 µM |
| COc1ccc(C(=O)NO)cc1OCc1ccc(-c2ccccc2)cc1 |  |  | inactive | solubility [5]: Insoluble |
| CCCCCCc1ccc(COc2cc(C(=O)NO)ccc2OC)cc1 |  |  | inactive | solubility [5]: Insoluble |
| COc1ccc(C(=O)NO)cc1OCc1noc(-c2ccc(Cl)cc2)n1 | 21.6 |  | inactive |  |
| CCCCCCCCCCOc1cc(C(=O)NO)on1 | 0.36 | 2.2 | inactive |  |
| COc1c(O)cc2oc3cc(O)c(CC=C(C)C)c(O)c3c(=O)c2c1CC=C(C)C [MANGOSTIN] | 14.1 |  |  |  |
| COc1ccc(C(=O)NO)cc1OCc1noc(-c2cccc(Cl)c2)n1 | 9.22 |  | inactive |  |
| CN(C)CCC=C1c2ccccc2CCc2ccccc21 [AMITRIPTYLINE] |  |  |  | Activity (NIH3T3): Non-Toxic; Activity (Rattus norvegicus [6]): Active; Activity (Rattus norvegicus [7]): Active; Activity (Rattus norvegicus [8]): Active; Activity (Rattus norvegicus [9]): Active; Activity (Rattus norvegicus [10]): Active |
| CCCCCCCCCCCCC/C=C/[C@H](O)[C@@H](COP(=O)([O-])OCC[N+](C)(C)C)NC(=S)NC(C)(C)C |  |  |  | Ki [3]: 70 µM |
| COc1ccc(-c2nc(COc3cc(C(=O)NO)ccc3OC)no2)cc1OC | 13.8 |  |  |  |
| CCCCCCCCCCOc1cc(C(=O)NO)ccc1OC |  | 0.89 |  |  |
